# Measurements from different studies.
# Protocols differ between the studies behind these lines.
# Observed: metabolic stability
# Species: mouse
SMILES,test system,conditions,half-life [min]
CN(C)CC(=O)OCc1cc2[nH]c(=S)n(Cc3cccnc3)c(=O)c2cc1Cl,liver microsomes,"1 µM, pH 7.4",< 5
OCc1ccc(-c2nn(Cc3ccccc3)c3ccccc23)o1,hepatocytes,,1.89
C=CCn1c(=O)c2cnc(Nc3ccc(N4CCN(C)CC4)cc3)nc2n1-c1ccc2c(n1)[C@@](O)(CC)CC2,liver microsomes,,77
O=c1c2ccc(OCc3ccc(OC(F)(F)F)cc3)cc2[nH]c2cc(Cl)cc(F)c12,liver microsomes,"1 µM, pH 7.4",> 60
NS(=O)(=O)c1nnc(NC(=O)CCC2CC3CCC2C3)s1 (stereo not shown),liver microsomes,,46
CC(C)c1cc(C(=O)NCCN)c2cnn(C(C)C)c2n1,liver microsomes,,> 145
C[C@@H]1CNC[C@H](C)[C@@]1(O)c1ccc(-c2ccnc3[nH]cc(F)c23)cc1Cl,liver microsomes,,9.1
Cc1[nH]c(C)c(S(=O)(=O)Nc2ccc(C(F)(F)F)c(Cl)c2)c1C(=O)N1CCC(F)(F)C1,liver microsomes,,11.7
O=c1c2cc(Cl)c(CO)cc2[nH]c(=S)n1Cc1cccnc1,liver microsomes,"1 µM, pH 7.4",29.5
Cc1cc(-c2ccnc3[nH]cc(F)c23)cc(F)c1[C@@]1(O)[C@H](C)CN(C(=O)CN)C[C@@H]1C,liver microsomes,,84.1
O=c1c2ccc(Oc3ccc(OC(F)(F)F)cc3)cc2[nH]c2ccc(Cl)c(F)c12,liver microsomes,"1 µM, pH 7.4",> 60
CCN(CC)CCNC(=O)c1c(C)[nH]c(/C=C2\C(=O)Nc3ccc(F)cc32)c1C,liver microsomes,,17
O=C(O)Cc1ccccc1Nc1c(Cl)cccc1Cl,liver microsomes,,44.4
O=c1c2cc(Cl)ccc2[nH]c(=S)n1Cc1cccnc1,liver microsomes,"1 µM, pH 7.4",27
O=c1c2c([nH]c3cc(Oc4ccc(OC(F)(F)F)cc4)c(F)cc13)CCCC2,liver microsomes,"1 µM, pH 7.4",13.2
Nc1nnc(-c2ccccc2O)cc1N1CCN(Cc2ccc(N3CCC(CN4CCN(c5ccc6c(c5)C(=O)N(C5CCC(=O)NC5=O)C6=O)CC4)CC3)c(F)c2)CC1 (stereo not shown),liver microsomes,1 mM,59
Cc1cc(-c2ccnc3[nH]cc(F)c23)ccc1[C@@]1(O)[C@H](C)CNC[C@@H]1C,liver microsomes,,8
O=c1c2ccc(Oc3cccc(OC(F)(F)F)c3)cc2[nH]c2cc(Cl)cc(F)c12,liver microsomes,"1 µM, pH 7.4",57
NS(=O)(=O)c1nnc(NC(=O)CCC2CCC(F)(F)CC2)s1,liver microsomes,,> 120
Cc1cc(-c2ccnc3[nH]cc(F)c23)cc(F)c1[C@@]1(O)[C@H](C)CN(C2CCS(=O)(=O)CC2)C[C@@H]1C,liver microsomes,,45.9
CCN(CC)CCCOc1ccc2c(=O)c3c([nH]c2c1)CCCC3,liver microsomes,"1 µM, pH 7.4",> 60
Cc1cc(-c2ccnc3[nH]cc(F)c23)cc(F)c1[C@@]1(O)[C@H](C)CN(C(C)C)C[C@@H]1C,liver microsomes,,1.5
O=c1c2c(F)cc(Cl)cc2[nH]c2cccc(Oc3ccc(OC(F)(F)F)cc3)c12,liver microsomes,"1 µM, pH 7.4",> 60
O=C1CCC(N2Cc3cc(C4CCN(Cc5ccccc5)CC4)ccc3C2=O)C(=O)N1 (stereo not shown),liver microsomes,1 µM,> 60
Cc1cc(-c2ccnc3[nH]cc(F)c23)cc(F)c1[C@@]1(O)[C@H](C)CNC[C@@H]1C,liver microsomes,,18.9
Cc1[nH]c(C)c(S(=O)(=O)Nc2ccc(C(F)(F)F)c(Cl)c2)c1C(=O)N(C)C,liver microsomes,,3.9
Cc1c(C)n(Cc2cccc(OC(C)(C)C(=O)O)c2)c2ccc(C(=O)N[C@@H](C)c3ccc(C(C)(C)C)cc3)cc12,liver microsomes,,> 60
O=c1c2ccc(Oc3ccc(OC(F)(F)F)cc3)cc2[nH]c2ccc(F)c(Cl)c12,liver microsomes,"1 µM, pH 7.4",> 60
CC(C)C(=O)OCc1cc2[nH]c(=S)n(Cc3cccnc3)c(=O)c2cc1Cl,liver microsomes,"1 µM, pH 7.4",< 5
O=c1c2c([nH]c3c(Oc4ccc(OC(F)(F)F)cc4)cccc13)CCCC2,liver microsomes,"1 µM, pH 7.4",> 60
O=C(Oc1coc(CSc2ncccn2)cc1=O)c1ccc([N+](=O)[O-])cc1,liver microsomes,,< 1
